Like-named read-outs stand apart in the source and are kept apart here. Marks after values point to notes of the source that are not given here.
Key:
[1] = system: promastigotes of L. braziliensis; experiment: In vitro growth inhibition of L. braziliensis promastigotes; assay type: cell-based, Leishmania (V) braziliensis (MHOM/BR/75/M2903); details: Leishmania braziliensis; for IC50: read-out: promastigote, IC50 L. braziliensis
[2] = system: promastigotes of L. infantum; experiment: In vitro growth inhibition of L. infantum promastigotes; assay type: cell-based, Leishmania infantum (MHOM MA67I7MAP263); details: for IC50: read-out: promastigote, IC50 L. infantum
Outline: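 L. infantum MHOM MA67I7MAP263 promastigotes at 2 × 10^6 parasites/mL were exposed to 0.5–25 μM test compound for 72 h at 25 °C. Dilutions came from a 3000 μM DMSO stock, with final DMSO ≤1%. MTT (0.4 mg/mL) was added for 4 h at 37 °C, formazan was dissolved in DMSO and read at 570 nm. Inhibition was calculated against untreated controls. At least three experiments, mean ± SD.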

[3] = system: epimastigotes of T. cruzi; experiment: In vitro anti-T. cruzi evaluation on epimastigotes; assay type: cell-based, T. cruzi (CL Brener clone); details: for S.I.T.cruzi (selectivity index), column epimastigote, IC50 (μM) T. cruzi (S.I.T.cruzi): CC50 (J774.1A) / IC50 of epimastigotes (T. cruzi); for IC50: 120 h, read-out: epimastigote, IC50 T. cruzi
Outline: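 Turbidity (A595) was read at day 0 and day 5. PGI was calculated relative to untreated controls, with single-point PGI at 25 μM. IC50 is the concentration […]. At least three experiments.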

[4] = Cytotoxicity on primary peritoneal macrophages; assay type: cell-based, mouse; details: mouse, primary peritoneal macrophages, peritoneal macrophage, CC50, 48 h, MTT
Outline: (§1)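 Peritoneal or J774.1A macrophages were grown in DMEM with 10% heat-inactivated FBS, L-glutamine and penicillin/streptomycin. Cells were seeded at 5 × 10^4 cells/well for 24 h at 37 °C, 5% CO2, then given test compound at 10–100 μM (from 25,000 μM DMSO stock) for 48 h. MTT (0.4 mg/mL, 4 h, 37 °C) was dissolved in DMSO and read at 570 nm. Cytotoxicity was expressed relative to negative controls. At least three experiments.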

[5] = system: amastigotes of L. braziliensis; experiment: Ex vivo antiamastigote activity of L. braziliensis; assay type: cell-based, L. braziliensis (MHOM/BZ/82/M2903); details: for IC50: Leishmania braziliensis, 48 h, read-out: amastigote, IC50 L. braziliensis
Outline: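 L. braziliensis MHOM/BZ/82/M2903 amastigotes were taken from footpad lesions of infected BALB/c mice. Macrophages were removed by brief centrifugation (3000 rpm, 2–3 min). Amastigotes were kept at 37 °C, pH 5.5, in supplemented M199 with 10% FCS. At 2 × 10^6/mL they were exposed to 1.0–50.0 μM test compound (controls 1% DMSO). At 48 h parasites were counted in a Neubauer chamber against untreated controls. S.I. = peritoneal macrophage CC50 / amastigote IC50.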

[6] = Solubility, qualitative remarks; assay type: physicochemical; details: qualitative remark
[7] = Cytotoxicity on J774.1A macrophages; assay type: cell-based; details: mouse, J774.1A macrophages, J774.1A macrophage, CC50, 48 h, MTT
Outline: as §1

[8] = system: epimastigotes of T. cruzi; experiment: Antifolate activity: IC50 on T. cruzi epimastigotes with and without folic acid; assay type: cell-based; details: presence vs absence of D,L-folic acid
Outline: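 T. cruzi epimastigotes were treated with test compound with or without D,L-folic acid, following the epimastigote turbidimetric viability protocol (120 h, 25 °C, A595). IC50 was determined in each condition and compared.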

[9] = system: promastigotes of L. infantum; experiment: Effect of metal cations on IC50 on L. infantum promastigotes; assay type: cell-based; details: Leishmania parasites, metal cation at 1 μM
Outline: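 L. infantum promastigotes were treated with test compound alone or with a metal cation (Fe3+, Cu2+ or Zn2+) at 1 μM, following the promastigote MTT viability protocol. IC50 was determined with and without the cation and compared.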

[10] = system: Salmonella typhimurium TA 98 strain; experiment: Mutagenicity Ames test; assay type: cell-based; details: dose 20.0 μg/plate
[11] = system: epimastigotes of T. cruzi; details: cited from earlier work
[12] = system: J774.1A macrophages; details: read-out: J774.1A macrophage, CC50; cited from earlier work
[13] = system: J774.1A macrophages; experiment: Cytotoxicity on J774.1A macrophages; assay type: cell-based; details: read-out: J774.1A macrophage, CC50; 48 h, MTT
Outline: as §1

Row | SMILES | IC50 [5] [µM] | IC50 [1] [µM] | IC50 ([2]; Leishmania infantum, 72 h) [µM] | S.I.T.cruzi (selectivity index), column epimastigote, IC50 (μM) T. cruzi (S.I.T.cruzi) [3] | IC50 ([3]; Trypanosoma cruzi) [µM] | CC50 at 48 h [4] [µM] | further results
1 | COc1cccc(-c2nc3ccccc3/c(=N/N)[nH]2)c1 [3h, (Z)-1-(2-(3-Methoxyphenyl)quinazolin-4(3H)-ylidene)hydrazine] |  | 12.2 ± 0.76 | > 25 |  | > 25 |  | inhibition at 25 µM ([2]; Leishmania infantum, read-out: promastigote, PGI (percentage growth inhibition) L. infantum): 47.2%; promastigote, IC50 L. infantum ([2]; promastigotes, 72 h, MTT): inactive; inhibition at 25 µM ([3]; Trypanosoma cruzi, read-out: epimastigote, PGI (percentage growth inhibition) T. cruzi, determined at 25 μM): 10.1%
2 | N/N=c1\[nH]c(-c2cccc(Br)c2)nc2ccccc12 [3g, (Z)-1-(2-(3-bromophenyl)quinazolin-4(3H)-ylidene)hydrazine] |  | > 25 | 21.1 ± 1.21 |  | > 25 |  | inhibition at 25 µM ([1]; read-out: promastigote, PGI (percentage growth inhibition) L. braziliensis): 27.3%
3 | Nc1ccc([N+](=O)[O-])cc1N [NPD, 4-nitro-o-phenylenediamine, reference compound] |  |  |  |  |  |  | revertants number [10]: 394.0 ± 10
4 | CC1CS(=O)(=O)CCN1/N=C/c1ccc([N+](=O)[O-])o1 (stereo not shown) [nifurtimox] |  |  |  |  |  |  | change of IC50 on addition of folic acid (FA) [8]: not affected; S.I.T.cruzi (selectivity index) ([11]; CC50 (J774.1A) / IC50 of epimastigotes (T. cruzi)): 36 ^c; IC50 ([11]; read-out: epimastigote, IC50 T. cruzi, anti-Chagasic reference): 7.7 ± 0.5 µM; CC50 [12]: 280 ± 4 µM

Now from value to compound, other results behind:

Row | IC50 [5] [µM] | SMILES | IC50 [1] [µM] | IC50 ([2]; Leishmania infantum, 72 h) [µM] | S.I.T.cruzi (selectivity index), column epimastigote, IC50 (μM) T. cruzi (S.I.T.cruzi) [3] | IC50 ([3]; Trypanosoma cruzi) [µM] | CC50 at 48 h [4] [µM] | further results
5 | 7.41 ± 0.39 | NNc1nc(-c2ccc(F)cc2)nc2ccccc12 [3b, (Z)-1-(2-(4-fluorophenyl)quinazolin-4(3H)-ylidene)hydrazine] | 3.85 ± 0.17 | 5.01 ± 0.31 | >6.7 | 17.9 ± 1.21 | > 100 | solubility in culture [6]: appreciable solubility
6 | 14 ± 0.89 | Cc1ccc(-c2nc3ccccc3/c(=N/N)[nH]2)cc1 [3e, (Z)-1-(2-(4-Methylphenyl)quinazolin-4(3H)-ylidene)hydrazine] | 10.1 ± 0.48 | 1.2 ± 0.08 | 6.4 | 18 ± 1.11 | 84.8 ± 3.67 | CC50 at 48 h [7]: 115 ± 5.43 µM; S.I.Leishmania (selectivity index) ([5]; CC50 (peritoneal macrophage) / IC50 (amastigotes of L. braziliensis)): 6.1; change of IC50 on addition of folic acid (FA) [8]: Increasing IC50 values by about twofold; change of IC50 in the presence of Cu2+ [9]: increase in IC50 values
7 | 8.43 ± 0.51 | NNc1nc(-c2cccc(Cl)c2)nc2ccccc12 [3f, (Z)-1-(2-(3-chlorophenyl)quinazolin-4(3H)-ylidene)hydrazine] | 5.63 ± 0.36 | 4.55 ± 0.29 | no active | > 25 | > 100 | CC50 [13]: > 120 µM; solubility in culture [6]: appreciable solubility

From paper PMC9773939 (ACS Omega, 2022)
